The nature of data set [1]: Inhibition of SARS CoV-2 3C like protease using FAM-SAVLQ/SG-QLX520 as substrate pretreated for 1 hr followed by substrate addition and measured after 1 hr by FRET assay. Details: species or system Severe acute respiratory syndrome coronavirus 2. The method, boiled down: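 SARS-CoV-2 3CLpro was expressed from pET-28a(+). It was preincubated with serial compound dilutions at 37°C for 1 h in 20 mM HEPES pH 8, 200 mM NaCl, 0.4 mM EDTA, 60% glycerol and 6 mM DTT. IC50 came from a variable-slope fit, averaging at least two determinations.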

Data set [2] can be described thus: Inhibition of MERS CoV 3C like protease using FAM-SAVLQ/SG-QLX520 as substrate pretreated for 30 mins followed by substrate addition and measured after 1 hr by FRET assay. Details: species or system Middle East respiratory syndrome-related coronavirus.
Data set [3] in a line: Inhibition of SARS CoV-2 3C like protease expressed in HEK293T cells transfected with pGlo-VRLQS incubated for 6 hrs by firefly/renilla luciferase reporter assay. Format: cell-based. As to conditions: Severe acute respiratory syndrome coronavirus 2, HEK-293T. A digest of the protocol: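 HEK293T cells, one day old, were co-transfected with pR-SARS-CoV-2 3CLpro (3CLpro gene in a PRRSV replicon, between ORF1b and 2a) and pGlo-VRLQS (caged firefly luciferase with a VRLQS cleavage site, plus Renilla control). C145A-mutant and mock transfections served as negative controls. Next morning, serial compound dilutions were added for 6 h at 37 C. Read-out was the firefly/Renilla ratio, and EC50 came from a variable-slope fit.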

Another data set relates to SARS-CoV-2. Kind of data set: Antiviral activity against SARS CoV-2 infected in African green monkey Vero cells assessed as inhibition of viral replication incubated for 48 to 72 hrs by plaque reduction assay. Type of data set: functional, organism-based. The settings on record: Severe acute respiratory syndrome coronavirus 2, Vero.
In another data set the test system is HEK-293T. Kind of data set: Cytotoxicity against HEK293T cells assessed as reduction in cell viability measured after 72 hrs by CytoTox 96 nonradioactive cytotoxicity assay. Format: cell-based. As to conditions: human. The method, boiled down: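 HEK293T cells were exposed to compound at 1 to 100 μM for 72 h. Cytotoxicity was read with a CytoTox 96 nonradioactive kit, and CC50 was fitted with a variable-slope curve.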

The values that follow come from ChEMBL document CHEMBL5029188.

Each structure is given as a SMILES string.

`CC(C)C[C@H](NC(=O)OC(c1ccccc1)C1CCC(F)(F)CC1)C(=O)N[C@@H](C[C@@H]1CCNC1=O)C(O)S(=O)(=O)O` (stereo not given in full): the concentration for half-maximal inhibition (IC50) in data set [1] stood at 170 nM; in data set [2], 50 nM. The EC50 in data set [3] turned out to be 1450 nM; with SARS-CoV-2, 700 nM. Further, the cytotoxic concentration (CC50) in the data set with HEK-293T was over 100 µM.
